Screens: PubChem BioAssay, several laboratories
This is a sample that favours compounds with a hit; in the whole collection about 3.1% have one here.
Calb FLC = C. albicans growth modulation with fluconazole; C. albicans CaCi-2 (fluconazole-resistant clinical isolate) + fluconazole, Alamar Blue growth, 48 h; growth inhibition, % (no concentration beside the values); hit rate 0.57% among 300,000; AID 1979;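 active = growth inhibition above about 58% in most replicates, limit read from the data, passing the limit was not always enough; inconclusive = exactly half the replicates above a set limit; inactive = most replicates below a set limit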;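 note: all wells also contain fluconazole at 8 µg/ml as a sub-toxic cotreatment; 0% = median of DMSO wells and 100% = median of geldanamycin control wells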
TAG inh = reduces triacylglycerol accumulation in H9c2 cells; Nile Red lipid (TAG) fluorescence; cells loaded with 200 µM oleic acid; inhibition, % at 12.5 µM; hit rate 0.66% among 230,000; AID 651582;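 active = pattern-corrected inhibition of lipid staining of at least 50% with the nuclear-stain viability signal not falling by more than 50%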;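 note: 0% = DMSO wells and 100% = triacsin C control wells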
Beta apoptosis = beta cell apoptosis inhibition; INS-1E cytokine-induced death, ATP luminescence, 48 h; percent of positive-control rescue, neutral wells zero; protection from apoptosis, % (test concentration not listed); hit rate 0.8% among 300,000; AID 435005;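 active = Every replicate reaches about 75%, or at least half do and their mean reaches it too, limit read from the data; inconclusive = At least half of replicates reach the limit but their mean does not; inactive = Under half of replicates reach the limit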;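 note: 0% = cytokine-treated negative control wells and 100% = positive control rescue; higher means more ATP so stronger rescue from cytokine killing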
Bfl-1 A1 inh = inhibitors of the anti-apoptotic protein A1, read as caspase activation | caspase activation, % (no concentration beside the values) | AID 2462 | hit rate 0.066% among 330,000 | MEF A1-2A-BIM cells, Caspase-Glo 3/7 luminescence, 3 h; percent of clofoctol response, vehicle zero;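 active = over half of replicate activation scores above 10%, or exactly half above 10 with the replicate mean above 10; inconclusive = replicate mean below 10 yet half the replicates above 10; inactive = over half of replicates below 10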
CSC inhib = blocks cancer stem cells. cancer stem cell-like cells viability, luminescence. inhibition, % at 7.5 µM. hit rate 1.1% among 300,000. AID 2717; in the data active = inhibition above about 75%; inconclusive = no clear call, values can overlap the other calls; tested in HMLE shEcad cells
T cruzi inh = T. cruzi replication inhibition; T. cruzi beta-gal in NIH3T3, luminescence, 90 h; inhibition, % (no concentration beside the values); hit rate 1.4% among 300,000; AID 1885;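 active = mean inhibition across valid replicates above about 55%, limit read from the data; inconclusive = mean below that limit but half or more replicates reach it; inactive = mean below it, under half of replicates reach it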;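 note: signal also drops with host cell toxicity which is not excluded here; 0% = plate median of DMSO wells and 100% = zero luminescence signal; higher percent means less beta-gal luminescence so fewer parasites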
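assay system = mouse NIH/3T3 fibroblasts infected with β-gal-expressing T. cruzi Tulahuen C4 | input = 5,000 NIH/3T3 host cells per well | buffer or medium = DMEM plus 2% FBS | timing = 3 h host attachment, then at least 90 h co-culture | measured by = GalScreen luminescence, 60 min | evaluation = luminescence reflecting intracellular parasite burden, expressed as percent inhibition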
The depositor's hits bear a star; ? = inconclusive; . = not tested or not shown.

SMILES	Calb FLC	TAG inh	Beta apoptosis	Bfl-1 A1 inh	CSC inhib	T cruzi inh
Cc1ccccc1-c1nnn(Cc2cccc(S(=O)(=O)N3CCOCC3)c2)n1	.	12	2	0	0	.
OC(CNCc1ccco1)Cn1c2ccc(Br)cc2c2cc(Br)ccc21 (stereo unspecified)	5	.	3	1	106*	42
O=C(CCS(=O)(=O)c1ccccc1)Nc1nc2cc3c(cc2s1)OCCO3	82*	-4	-3	-1	-3	-5
COC(=O)CCC(C)N1CCC(Oc2ccc(C(=O)NCc3ccccn3)cc2)CC1 (stereo unspecified)	-5	.	.	.	.	-3
CC(C)C1=CC(=Nc2ccc(S(N)(=O)=O)cc2)C=C(C(C)C)C1=O	0	0	-10	-6	-19	-6
COc1ccc(N=C2S/C(=C\c3ccc(Cl)c([N+](=O)[O-])c3)C(=O)N2CCN(C)C)cc1	-1	.	0	0	105*	65*
N#Cc1c(-c2ccccc2)cc(C2CC2)nc1SCC(=O)O	10	.	-5	1	.	5
O=C(OCC(=O)N1CCNC1=O)c1ccccc1Cl	.	8	.	.	.	.
Cc1c(N=NC2=C(O)CC(C)(C)CC2=O)c(=O)n(-c2ccccc2)n1C	96*	1	1	0	-3	-5
CC1CCN(C(=O)COC(=O)c2cccs2)CC1	.	-1	-2	0	-17	.
COc1cc(NC(=O)c2ccnc(N)c2)cc(C(=O)Nc2cccc(C(F)(F)F)c2)c1	0	33	1	0	97*	-14
CN(CC(=O)Nc1cccc(F)c1)C(=O)c1cccnc1Sc1ccccc1Cl	0	2	-1	0	-10	-4
COc1cccc(CNC(=O)Cn2c(=O)n(CCC(=O)N3CCCCC3)c(=O)c3sccc32)c1	-1	.	6	1	-2	11
CCS(=O)(=O)N1CCN(c2ccc(C(=O)NC3C4CC5CC(C4)CC3C5)cc2[N+](=O)[O-])CC1 (stereo unspecified)	-1	-16	61	2	42	68*
CC(=O)OCCNc1cc(Sc2nc3ccccc3[nH]2)c2nonc2c1[N+](=O)[O-]	0	.	1	1	41	56*
O=[N+]([O-])c1ccc(O)c(Nc2ncnc3ccc(Br)cc23)c1	85*	-1	22	0	72	8
COc1cccc(CNc2ccc(N3CCCCC3)cc2)c1OC	.	.	20	1	5	.
C=C(C)C(=O)N1CC2(CC(c3cccc(NC(=O)COc4ccc(Cl)cc4)c3)=NO2)C[C@@H]1C(N)=O (stereo partly specified)	-10	2	104*	-1	-14	-6
Nc1c(C(=O)Nc2ccc(S(=O)(=O)N3CCCC3)cc2)sc2nc3cc4c(cc3cc12)CCC4	6	.	100*	-1	6	35
CCN(CC)c1ccc(/C=N/N(c2ccccc2)c2ccccc2)c(O)c1	0	.	95*	-1	53	40
COc1ccc(CN(Cc2cc3cccc(C)c3n3nnnc23)C(=O)N2CCOCC2)cc1	-6	-18	-9	0	-15	1
CC(C)CN(C(=O)c1cc([N+](=O)[O-])cc([N+](=O)[O-])c1)C1CCS(=O)(=O)C1 (stereo unspecified)	-2	-18	-5	0	-2	57*
COc1ccc(-c2sc3ccccc3c2/C=C/c2ccncc2)cc1	.	17	-8	?	102*	.
Clc1ccc(C2=Nn3c(nnc3-c3n[nH]c4c3CCC4)SC2)cc1	-2	55*	16	0	46	1
COc1ccc(-c2ccc3c(c2)S(=O)(=O)c2cccc(C(=O)NCc4cccc(OC(F)(F)F)c4)c2C3=O)cc1OC	.	-83	11	39*	60	.
SMILES	Calb FLC	TAG inh	Beta apoptosis	Bfl-1 A1 inh	CSC inhib	T cruzi inh
CC(Oc1ccc(Br)cc1)C(=O)O/N=C(\N)c1ccncc1 (stereo unspecified)	-2	-5	-4	1	16	17
COc1ccc(C2=NN(C(=O)c3cccs3)C(c3ccccc3OC)C2)cc1OC (stereo unspecified)	2	-2	10	0	8	28
COc1ccc(CS(=O)(=O)/C(Cl)=C(/Cl)C(=O)Nc2ccc(OC)nc2)cc1	42	81	52	0	109*	22
O=C(NC(=S)Nc1cccnc1)c1cccs1	-12	-28	-3	-5	.	-14
COc1cc(C(=O)Oc2ccccc2/C=N/NC(=O)c2ccc(C)cc2)cc(OC)c1OC	1	.	103*	-2	13	3
CCN1C(N(C)CCc2c[nH]c3ccccc23)=N[C@@H](c2cccc(C(F)(F)F)c2)C(C(=O)OC)=C1C	.	112*	7	1	67	.
COc1ccc(NS(=O)(=O)c2ccc(-c3coc(C)n3)cc2)cc1OC	?	.	107*	?	0	-36
C[C@@H]1CN([C@@H](C)CO)C(=O)c2cc(NC(=O)c3ccccc3)ccc2O[C@@H](C)CCCCO[C@@H]1CN(C)Cc1ccc(C(F)(F)F)cc1	.	12	.	.	.	.
CC1CCc2nc(NC(=O)c3ccc(S(=O)(=O)N4CCCc5ccccc54)cc3)sc2C1 (stereo unspecified)	4	.	18	-1	5	61*
CC(=O)NC(c1ccccc1)c1cc(Cl)c2cccnc2c1O (stereo unspecified)	105*	.	98*	1	104*	?
CCN1CCN(Cc2ccc(NC(=O)c3ccc(C)c(NC(=O)c4nccn4C)c3)cc2C(F)(F)F)CC1	-5	-6	-4	1	4	11
CC1=C(CC(=O)c2ccccc2)C(=O)c2ccccc2C1=O	-19	.	98*	0	-15	-5
CCN(CC(O)CON=C1c2ccccc2-c2ccccc21)S(=O)(=O)c1ccc(Cl)cc1 (stereo unspecified)	12	.	24	0	40	62*
Cc1ccc(S(=O)(=O)N(C)c2ccc(OCc3cccc(C)c3)cc2)cc1	-15	15	-2	0	77*	9
CC(=O)c1cccc(CN2CCCC(C(=O)c3ccc4c(c3)OCO4)C2)c1 (stereo unspecified)	11	-12	4	-1	1	43
CN1CCN(C2CCN(Cc3ccc(O)c4ncccc34)CC2)CC1	.	-10	-12	0	0	.
CC(=O)n1cc(Nc2ccc([N+](=O)[O-])cc2)c2ccccc21	-8	19	4	0	-9	-10
Cc1cc(C(=O)OCC(=O)Nc2cccc(S(N)(=O)=O)c2)c2ccccc2n1	-5	1	-4	1	-5	5
COc1ccc(S(=O)(=O)N(C)c2ccc(C(=O)NCCC(C)C)cc2)cc1	8	.	2	0	26	1
